ChEMBL document CHEMBL4257464, “Development of NMR and thermal shift assays for the evaluation of Mycobacterium tuberculosis isocitrate lyase inhibitors” (Medchemcomm, 2017)
The source made the active and inactive calls. The rule behind the calls is not given here. Where a SMILES comes first, the peptide text is derived from it. The star is where a group is joined. Cbz = O=C(OCc1ccccc1)*

How the values were obtained:
Isocitrate lyase 1 [1] = target: T1, Isocitrate lyase 1 (Mycobacterium tuberculosis (strain CDC 1551 / Oshkosh), UniProt P9WKK6); assay: Inhibition of Mycobacterium tuberculosis ICL1 expressed in Escherichia coli BL21(DE3) using DL-isocitrate as substrate incubated for 25 mins in presence of MgCl2 by 1H NMR method
T1 sequence (P9WKK6 whole entry): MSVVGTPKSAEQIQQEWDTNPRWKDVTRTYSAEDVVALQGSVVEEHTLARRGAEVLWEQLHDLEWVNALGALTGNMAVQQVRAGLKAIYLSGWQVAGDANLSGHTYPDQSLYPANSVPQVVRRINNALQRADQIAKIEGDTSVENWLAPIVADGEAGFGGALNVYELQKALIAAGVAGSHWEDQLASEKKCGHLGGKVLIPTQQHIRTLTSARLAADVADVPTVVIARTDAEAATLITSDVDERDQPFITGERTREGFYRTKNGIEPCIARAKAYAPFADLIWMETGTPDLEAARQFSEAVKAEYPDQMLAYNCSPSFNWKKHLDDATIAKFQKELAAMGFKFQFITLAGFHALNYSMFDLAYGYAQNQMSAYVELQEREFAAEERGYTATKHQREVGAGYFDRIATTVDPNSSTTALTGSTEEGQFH
Method in brief: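 1H NMR assay at 500 MHz, 300 K, water-suppressed spectra recorded over time. Sample: 190 nM ICL1, 1 mM DL-isocitrate, 5 mM MgCl2, varying inhibitor concentrations, 50 mM Tris/Tris-D11 pH 7.5 in 90% H2O/10% D2O. Initial rates from linear fits up to 20% turnover; IC50 from a 3-parameter sigmoid fit. Triplicate measurements, errors given as SD.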

[2] = target: T2, Isocitrate lyase 1 (Mycobacterium tuberculosis (strain CDC 1551 / Oshkosh)) (UniProt P9WKK6); assay: Inhibition of Mycobacterium tuberculosis ICL1 expressed in Escherichia coli BL21(DE3) at 100 uM using DL-isocitrate as substrate incubated for 25 mins in presence of MgCl2 by 1H NMR method
T2 sequence (whole entry): T1 sequence (P9WKK6 whole entry)
Method in brief: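 Direct 1H NMR time course at 500 MHz, 300 K, with excitation-sculpting water suppression. Sample: 190 nM ICL1, 1 mM DL-isocitrate, 5 mM MgCl2, 100 μM inhibitor, 50 mM Tris-D11 pH 7.5 in 90% H2O/10% D2O. Substrate consumption and product formation are tracked directly. Initial rates come from linear fits up to 20% turnover. Run in triplicate.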

[3] = target: T2, Isocitrate lyase 1 (Mycobacterium tuberculosis (strain CDC 1551 / Oshkosh)); assay: Binding affinity to Mycobacterium tuberculosis ICL1 expressed in Escherichia coli BL21(DE3) assessed as melting temperature at 1 mM in presence of MgCl2 by SYPRO orange dye based fluorescence assay (reference value: 43 degC)
[4] = target: T2, Isocitrate lyase 1 (Mycobacterium tuberculosis (strain CDC 1551 / Oshkosh)); assay: Binding affinity to Mycobacterium tuberculosis ICL1 expressed in Escherichia coli BL21(DE3) assessed as increase in melting temperature at 1 mM in presence of MgCl2 by SYPRO orange dye based fluorescence assay
Isocitrate lyase 1 [5] = target: T1, Isocitrate lyase 1; assay: Inhibition of Mycobacterium tuberculosis ICL1

Structure (SMILES)	inhibition [2]	ΔTm [4] [°C]	other results
O=C(O)CC[N+](=O)[O-]	Active	–	IC50 (Isocitrate lyase 1 [1]): 14.7 µM; Tm [3]: 40.9 °C
NC(CC(=O)O)c1cccnc1 (stereo not given)	–	> 0.5	–
NC(Cc1c[nH]c2ccccc12)C(=O)NCc1ccco1 (stereo not given)	–	> 0.5	–
COc1ccc(C(=O)COC(=O)c2oc3ccc(OC)cc3c2C)c(OC)c1	inactive	–	–
Nc1ccc(C(=O)CC(=O)Nc2cc(C(=O)O)cc(C(=O)O)c2)cc1	–	> 0.5	–
CCOC(=O)c1ccc(CC(=O)c2oc3cc(O)ccc3c2C)o1	Active	> 0.5	IC50 (Isocitrate lyase 1 [1]): > 100 µM
O=C(O)COc1ccc(C(=O)Cc2ccc3c(c2)OCCCO3)c(O)c1	–	> 0.5	–
CCOC(=O)c1cc2cc(CC(=O)c3ccc(O)cc3O)ccc2o1	Active	> 0.5	IC50 (Isocitrate lyase 1 [1]): > 100 µM
O=C(O)C1=CC=C(COc2ccc3ccc(=O)oc3c2)C1	–	> 0.5	–
CCOC(=O)c1oc2ccc(CC(=O)c3c(C)cc(O)cc3O)cc2c1C	inactive	–	–
COc1ccc(OCC(=O)c2c(O)cc(O)cc2O)cc1	–	> 0.5	–
CCCCc1cc(C(=O)Cc2cc3ccccc3o2)c(O)cc1O	inactive	–	–
O=C(O)CNC(=O)c1ccc(NC(=O)/C(=C/c2ccccc2)NC(=O)c2ccccc2)cc1	–	> 0.5	–
CCOC(=O)c1cc2cc(CC(=O)c3ccc(OC)cc3O)ccc2o1	inactive	–	–
CC(C)[C@H](NC(=O)COc1ccc(C(=O)COc2ccccc2)c(O)c1)C(=O)O	–	> 0.5	–
COc1cc(OC)c(C(=O)COC(=O)c2oc3ccccc3c2C)c(OC)c1	inactive	–	–

Structure (SMILES)	inhibition [2]	ΔTm [4] [°C]	other results
O=C(Cc1ccc2cccnc2c1)c1ccc(O)cc1O	–	> 0.5	–
CCCc1cc(C(=O)Cc2cc3ccccc3o2)c(O)cc1OC	inactive	–	–
COc1ccc(CC(=O)Nc2ccc(O)cc2C(=O)O)cc1	–	> 0.5	–
COC(=O)/C=C/C(=O)c1ccc(OC)cc1	inactive	–	IC50 (Isocitrate lyase 1 [1]): 250 µM; IC50 (Isocitrate lyase 1 [5]): 30.9 µM; Tm [3]: 37.6 °C
COc1ccc(O)c(C(=O)CC(=O)c2ccccc2)c1	–	> 0.5	–
Nc1ccc([C@H](O)[C@@H](N)CO)cc1	–	> 0.5	–
CC(Oc1ccc2c3c(c(=O)oc2c1)CCC3)C(=O)NCC1CCC(C(=O)O)CC1 (stereo not given)	–	> 0.5	–
C=C(CC(=O)O)C(=O)O [ITACONATE]	Active	–	IC50 (Isocitrate lyase 1 [1]): 29.4 µM; Tm [3]: 53.3 °C
CCCc1cc(C(=O)Cc2cc3ccccc3o2)c(O)cc1O	–	> 0.5	–
Cc1ccc(C(=O)CC(=O)c2ccco2)c(O)c1	–	> 0.5	–
CCc1cc(C(=O)Cc2cc3ccccc3o2)c(O)cc1OC	inactive	–	–
CC(C)C(NC(=O)OCc1ccccc1)C(=O)NCC(=O)NC(Cc1c[nH]c2ccccc12)C(=O)O (stereo not drawn) (Cbz-Val-Gly-Trp-OH; configuration not given here)	–	> 0.5	–
COc1ccc2oc(C(=O)OCC(=O)c3ccc(C)s3)c(C)c2c1	inactive	–	–
CCCCCCc1cc(C(=O)Cc2cc3ccccc3o2)c(O)cc1O	inactive	–	–
O=C(COc1ccccc1Br)c1ccc(O)cc1O	–	> 0.5	–
O=C(O)C(=O)CBr [BROMOPYRUVATE]	Active	–	IC50 (Isocitrate lyase 1 [1]): 17.5 µM; Tm [3]: 52.5 °C
